A short description of series [1]: folding enthalpy; higher = less favourable; fluorescence melt of hairpins on a sequencing array, two-state fit. The settings on record: sodium 0.088 M. In outline:
(§1)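 To match UV melts, fitted temperatures were raised by 9.35 °C. These fits were bootstrapped two-state models that gave melting temperature and folding enthalpy, combined by inverse variance over four replicates. The input was normalised Cy3 fluorescence of library hairpins with annealed Cy3 and quencher oligos on a sequenced MiSeq flow cell, imaged in 50 mM Na-HEPES pH 8.0, 25 mM NaCl in 2.5 °C steps up to 60 °C.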

Series [2] can be described thus: melting temperature; fluorescence melt of hairpins on a sequencing array, two-state fit, raised by 9.35 °C to match UV melts. The settings on record: sodium 0.088 M. A digest of the protocol: as §1

The source of these data is the array DNA melting data of Ke et al. (doi:10.1101/2024.01.08.574731).

With GATCATAAATATGATC ((((((....)))))), the folding enthalpy in series [1] was -41.4 kcal/mol. The Tm in series [2] was determined as 45.2 °C.

Turning to GATCATAACAATGATC ((((((....)))))), the folding enthalpy in series [1] was -32.1 kcal/mol. Moreover, the Tm in series [2] came to 47 °C.

Turning to GATCATAATCATGATC ((((((....)))))), the folding enthalpy in series [1] was -32.1 kcal/mol. The Tm in series [2] was found to be 46.2 °C.

Regarding GATCATAGAAATGATC ((((((....)))))), in series [1], the folding enthalpy was -29.4 kcal/mol. The Tm in series [2] is 41.7 °C.

For the sequence GATCATAGAATGATC ((((((...)))))), the folding enthalpy in series [1] is -36 kcal/mol. Further, the Tm in series [2] was 48 °C.

For the sequence GATCATAGATATGATC ((((((....)))))), the folding enthalpy in series [1] is -33.6 kcal/mol. In series [2], the Tm stood at 47.3 °C.

Take GATCATAGCAATGATC ((((((....)))))): the folding enthalpy in series [1] was -40.3 kcal/mol. Further, in series [2], the Tm amounted to 47.4 °C.

Take GATCATAGCCATGATC ((((((....)))))): the folding enthalpy in series [1] is -44.5 kcal/mol. Moreover, the Tm in series [2] came to 47.5 °C.

On to GATCATAGTAATGATC ((((((....)))))), for which the folding enthalpy in series [1] was -37.2 kcal/mol. In addition, in series [2], the Tm came to 47.3 °C.

Consider GATCATAGTCATGATC ((((((....)))))), for which the folding enthalpy in series [1] is -32.9 kcal/mol. Besides, the Tm in series [2] is 47.2 °C.

On to GATCATATACATGATC ((((((....)))))), for which the folding enthalpy in series [1] was -32.9 kcal/mol. Moreover, the Tm in series [2] stood at 48.1 °C.

Consider GATCATATTAATGATC ((((((....)))))), for which, in series [1], the folding enthalpy was -34.1 kcal/mol. In series [2], the Tm turned out to be 47.9 °C.

On to GATCATATTCATGATC ((((((....)))))), for which the folding enthalpy in series [1] was -37.3 kcal/mol. In addition, the Tm in series [2] was 47.8 °C.

Turning to GATCATCACCATGATC ((((((....)))))), the folding enthalpy in series [1] is -36.1 kcal/mol. Also, the Tm in series [2] was determined as 46.8 °C.

As for GATCATCATCATGATC ((((((....)))))), the folding enthalpy in series [1] is -34.8 kcal/mol. Moreover, the Tm in series [2] amounted to 45 °C.

Regarding GATCATCCCCATGATC ((((((....)))))), the folding enthalpy in series [1] was -34.9 kcal/mol. In addition, the Tm in series [2] was found to be 46.2 °C.

Consider GATCATCCTATGATC ((((((...)))))), for which the folding enthalpy in series [1] is -33.1 kcal/mol. Moreover, in series [2], the Tm was 48.3 °C.

Regarding GATCATCGACATGATC ((((((....)))))), in series [1], the folding enthalpy was -30.4 kcal/mol. In addition, the Tm in series [2] stood at 44.8 °C.

As for GATCATCGGTATGATC ((((((....)))))), in series [1], the folding enthalpy was -34.2 kcal/mol. Further, in series [2], the Tm was determined as 46.5 °C.

With GATCATCGTCATGATC ((((((....)))))), the folding enthalpy in series [1] is -32.4 kcal/mol. For the same sequence, the Tm in series [2] was determined as 45.4 °C.

As to GATCATCTAAATGATC ((((((....)))))), the folding enthalpy in series [1] is -35.9 kcal/mol. The Tm in series [2] came to 47.4 °C.

Turning to GATCATCTGGATGATC ((((((....)))))), the folding enthalpy in series [1] was -44.9 kcal/mol. The Tm in series [2] was determined as 53 °C.

Take GATCATCTTAATGATC ((((((....)))))): the folding enthalpy in series [1] is -36.5 kcal/mol. For the same sequence, the Tm in series [2] was 49 °C.

Take GATCATCTTATGATC ((((((...)))))): in series [1], the folding enthalpy was -34.7 kcal/mol. In addition, the Tm in series [2] worked out at 49.8 °C.

For GATCATCTTTATGATC ((((((....)))))), the folding enthalpy in series [1] is -32.3 kcal/mol. For the same sequence, the Tm in series [2] was 47.9 °C.

On to GATCATGACTATGATC ((((((....)))))), for which the folding enthalpy in series [1] was -48.6 kcal/mol. The Tm in series [2] is 54.2 °C.

Consider GATCATGAGCATGATC ((((((....)))))), for which the folding enthalpy in series [1] is -36.8 kcal/mol. Moreover, in series [2], the Tm was found to be 48 °C.

GATCATGATAATGATC ((((((....)))))): the folding enthalpy in series [1] was -48.7 kcal/mol. The Tm in series [2] was 55.4 °C.

Turning to GATCATGCCAATGATC ((((((....)))))), in series [1], the folding enthalpy was -45.4 kcal/mol. In addition, the Tm in series [2] stood at 58.5 °C.

As to GATCATGCGATGATC ((((((...)))))), the folding enthalpy in series [1] is -31.9 kcal/mol. In series [2], the Tm stood at 46.9 °C.

With GATCATGCTTATGATC ((((((....)))))), in series [1], the folding enthalpy is -35.9 kcal/mol. Also, the Tm in series [2] worked out at 48 °C.

Take GATCATGGAAACGTGATC (((((.(....).))))): in series [1], the folding enthalpy was -31.7 kcal/mol. In addition, the Tm in series [2] is 46.5 °C.

Consider GATCATGGAAATGATC ((((((....)))))), for which the folding enthalpy in series [1] is -36 kcal/mol. Besides, in series [2], the Tm is 52.4 °C.

As to GATCATGGCGATGATC ((((((....)))))), in series [1], the folding enthalpy is -49.1 kcal/mol. Also, in series [2], the Tm turned out to be 51.5 °C.

As to GATCATGGGCATGATC ((((((....)))))), in series [1], the folding enthalpy was -38 kcal/mol. In series [2], the Tm amounted to 49.6 °C.

Consider GATCATGTACATGATC ((((((....)))))), for which, in series [1], the folding enthalpy is -40.7 kcal/mol. In series [2], the Tm was determined as 56.5 °C.

On to GATCATGTGGATGATC ((((((....)))))), for which, in series [1], the folding enthalpy was -35.2 kcal/mol. Also, in series [2], the Tm was determined as 47.3 °C.

In the case of GATCATGTTGATGATC ((((((....)))))), in series [1], the folding enthalpy was -41.2 kcal/mol. The Tm in series [2] worked out at 48.4 °C.
